This note sets out measurements from ChEMBL document CHEMBL3804799, “Synthesis and Biological Evaluation of Novel σ1 Receptor Ligands for Treating Neuropathic Pain: 6-Hydroxypyridazinones” (J Med Chem, 2016).

Molecules are shown by their SMILES.

In data set [1] the test system is Mus musculus. As to the kind of experiment: Antiallodynic activity in ig dosed Kun Ming mouse assessed as inhibition of formalin-induced pain in delayed pain response phase administered 15 mins prior to formalin challenge measured after 15 to 45 mins post formalin dosing. The format is functional. An outline of the steps:
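Mice received 20 μL of 2.5% formalin (0.92% formaldehyde) in the dorsal right hind paw. Time spent licking or biting the paw was scored at 0–5 min (phase I) and 15–45 min (phase II), with a mirror behind the glass cylinder. Vehicle was 30% PEG 400 at 10 mL/kg, given 15 min before formalin. n = 10–12 per group. % antinociception = (LT_V − LT_D)/LT_V × 100.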

Data set [2] concerns the target Histamine H3 receptor (Rattus norvegicus) (UniProt Q9QYN8). As to the kind of experiment: Displacement of [3H]-N-alpha-methylhistamine from H3 receptor in rat cerebral cortex at 1 uM after 30 mins by liquid scintillation counting analysis. In kind it is tissue-based. Background: Loss of bound radioactivity is the signal in a displacement assay; it reports binding, not function.

Data set [3] can be described thus: AUC (0 to last) in Sprague-Dawley rat at 5 mg/kg, iv by LC-MS/MS analysis. In kind it is ADME, organism-based. The arrangement: dose 5 mg/kg, route intravenous, time 0 - last. As to conditions: in vivo. An outline of the steps:
(§1)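 Rats (n = 3/group) dosed via lateral tail vein, 5 mg/kg in 100% saline. Serial tail-vein blood into heparinized tubes at 30 min and 1, 2, 3, 4, 5, 6, 8 and 24 h. Plasma separated by centrifugation, proteins precipitated with acetonitrile, analysed by LC/MS.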

The nature of data set [4]: Clearance in Sprague-Dawley rat at 5 mg/kg, iv by LC-MS/MS analysis. The following applies: in vivo. In kind it is ADME, organism-based. An outline of the steps: (§2)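 SD rats, n = 3/group. Dosing was either 5 mg/kg iv via tail vein in saline or 80 mg/kg by oral gavage as a suspension in 0.5% methylcellulose. Serial tail-vein blood was drawn into heparinized tubes at 0.5, 1, 2, 3, 4, 5, 6, 8 and 24 h. Plasma was separated, proteins precipitated with acetonitrile, and samples analysed by LC/MS.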

For data set [5], the target named is Sodium-dependent serotonin transporter (Rattus norvegicus) (UniProt P31652). As to the kind of experiment: Inhibition of 5HT transporter in rat cerebral cortex assessed as [3H]-paroxetine uptake at 1 uM after 10 mins by liquid scintillation counting analysis. In kind it is tissue-based.
A short description of data set [6]: Tmax in Sprague-Dawley rat at 80 mg/kg, po administered through gavage by LC-MS/MS analysis. In kind it is ADME, organism-based. The following applies: in vivo. Put shortly: as §2
Data set [7] is described as follows: AUC (0 to infinity) in Sprague-Dawley rat at 5 mg/kg, iv by LC-MS/MS analysis. The format is ADME, organism-based. More on the design: dose 5 mg/kg, time infinity, route intravenous. The following applies: in vivo. Put shortly:
as §1

The subject of data set [8] is Rattus norvegicus. As to the kind of experiment: Effect on mechanical allodynia in sham-operated Sprague-Dawley rat at 20 to 80 mg/kg, po administered as bid on days 15th to 18th. The following applies: in vivo. The format is ADME, organism-based. Put shortly:
(§3)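 Sciatic nerve CCI in SD rats (Bennett–Xie) under 5% chloral hydrate: four loose 4-0 silk ligatures on the right sciatic nerve, about 1 cm proximal to the trifurcation. Oral dosing in 0.5% methylcellulose (10 mL/kg), twice daily on days 15–18. Testing followed the first dose on day 15 and the last dose on day 18. Mechanical withdrawal threshold by von Frey up–down method, four samplings averaged. 10 rats/group.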

The target in data set [9] is Sodium channel protein type 9 subunit alpha (Homo sapiens) (UniProt Q15858). As to the kind of experiment: Inhibition of human Nav 1.7 expressed in HEK293 cells at 1 uM by electrophysiological assay. The format is cell-based.
Data set [10] relates to Mus musculus. In kind it is toxicity, organism-based, Kun Ming. As to conditions: in vivo, po, 40 mg/kg.
Data set [11] in a line: AUC (0 to last) in Sprague-Dawley rat at 80 mg/kg, po administered through gavage by LC-MS/MS analysis. The format is ADME, organism-based. As to conditions: in vivo. The arrangement: dose 80 mg/kg, time 0 - last, route oral. Put shortly:
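Oral gavage to rats (n = 3/group), 80 mg/kg as suspension in 0.5% methylcellulose. Blood drawn serially from lateral tail vein into heparinized tubes at 30 min and 1, 2, 3, 4, 5, 6, 8 and 24 h. Plasma obtained by centrifugation, acetonitrile protein precipitation, LC/MS quantification.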

Data set [12] deals with Cannabinoid receptor 1 (Homo sapiens) (UniProt P21554). As to the kind of experiment: Displacement of [3H]-CP-55940 from human CB1 receptor expressed in CHO cells at 1 uM after 90 mins by liquid scintillation counting analysis. The format is cell-based.
The subject of data set [13] is Rattus norvegicus. As to the kind of experiment: Antiallodynic activity in po dosed Sprague-Dawley rat chronic constriction injury-induced neuropathic pain model assessed as inhibition of mechanical allodynia administered as single dose on day 15th post surgery by Von frey test. The format is functional. An outline of the steps:
as §3

Data set [14] has as its system Rattus norvegicus. As to the kind of experiment: Effect on thermal hypersensitivity in sham-operated Sprague-Dawley rat at 20 to 80 mg/kg, po administered as bid on days 15th to 18th. The format is ADME, organism-based. The following applies: in vivo. An outline of the steps: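 CCI or sham SD rats, 10 per group, dosed orally in 0.5% methylcellulose (10 mL/kg) twice daily on days 15–18. Tested after the first dose on day 15 and the last dose on day 18. Plantar test: after 30 min acclimation on a glass floor, radiant heat was applied under the hind paw and withdrawal latency recorded. 30 s cutoff; mean of four samplings.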

For data set [15], the target named is Transient receptor potential cation channel subfamily V member 1 (Homo sapiens) (UniProt Q8NER1). As to the kind of experiment: Inhibition of human TRPV-1 expressed in HEK293 cells at 1 uM by whole cell patch clamp method. In kind it is cell-based.
Transient receptor potential cation channel subfamily V member 1 (Homo sapiens), sequence (Q8NER1 whole entry): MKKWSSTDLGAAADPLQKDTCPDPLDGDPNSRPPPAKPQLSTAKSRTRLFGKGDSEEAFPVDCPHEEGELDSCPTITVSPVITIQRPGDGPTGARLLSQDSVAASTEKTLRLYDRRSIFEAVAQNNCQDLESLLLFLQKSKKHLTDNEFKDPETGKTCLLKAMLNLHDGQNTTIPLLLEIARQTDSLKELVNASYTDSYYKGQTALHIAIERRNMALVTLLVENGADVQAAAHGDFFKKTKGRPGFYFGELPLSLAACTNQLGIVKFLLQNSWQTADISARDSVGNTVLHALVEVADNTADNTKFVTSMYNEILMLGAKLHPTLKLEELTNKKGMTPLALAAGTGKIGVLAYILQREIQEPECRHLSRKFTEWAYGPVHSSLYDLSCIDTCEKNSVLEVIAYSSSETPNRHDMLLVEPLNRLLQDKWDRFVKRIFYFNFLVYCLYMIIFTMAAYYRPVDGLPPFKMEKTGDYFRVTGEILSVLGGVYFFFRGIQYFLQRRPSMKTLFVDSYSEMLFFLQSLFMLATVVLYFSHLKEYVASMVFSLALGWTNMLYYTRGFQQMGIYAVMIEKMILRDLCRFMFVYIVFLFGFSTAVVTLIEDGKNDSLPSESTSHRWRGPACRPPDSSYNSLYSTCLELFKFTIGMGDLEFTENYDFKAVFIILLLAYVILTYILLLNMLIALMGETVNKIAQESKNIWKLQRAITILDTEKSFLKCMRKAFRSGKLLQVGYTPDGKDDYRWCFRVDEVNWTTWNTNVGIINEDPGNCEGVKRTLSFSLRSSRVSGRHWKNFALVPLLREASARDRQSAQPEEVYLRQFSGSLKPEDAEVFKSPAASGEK

Sodium channel protein type 9 subunit alpha (Homo sapiens), sequence (Q15858 whole entry, looked up): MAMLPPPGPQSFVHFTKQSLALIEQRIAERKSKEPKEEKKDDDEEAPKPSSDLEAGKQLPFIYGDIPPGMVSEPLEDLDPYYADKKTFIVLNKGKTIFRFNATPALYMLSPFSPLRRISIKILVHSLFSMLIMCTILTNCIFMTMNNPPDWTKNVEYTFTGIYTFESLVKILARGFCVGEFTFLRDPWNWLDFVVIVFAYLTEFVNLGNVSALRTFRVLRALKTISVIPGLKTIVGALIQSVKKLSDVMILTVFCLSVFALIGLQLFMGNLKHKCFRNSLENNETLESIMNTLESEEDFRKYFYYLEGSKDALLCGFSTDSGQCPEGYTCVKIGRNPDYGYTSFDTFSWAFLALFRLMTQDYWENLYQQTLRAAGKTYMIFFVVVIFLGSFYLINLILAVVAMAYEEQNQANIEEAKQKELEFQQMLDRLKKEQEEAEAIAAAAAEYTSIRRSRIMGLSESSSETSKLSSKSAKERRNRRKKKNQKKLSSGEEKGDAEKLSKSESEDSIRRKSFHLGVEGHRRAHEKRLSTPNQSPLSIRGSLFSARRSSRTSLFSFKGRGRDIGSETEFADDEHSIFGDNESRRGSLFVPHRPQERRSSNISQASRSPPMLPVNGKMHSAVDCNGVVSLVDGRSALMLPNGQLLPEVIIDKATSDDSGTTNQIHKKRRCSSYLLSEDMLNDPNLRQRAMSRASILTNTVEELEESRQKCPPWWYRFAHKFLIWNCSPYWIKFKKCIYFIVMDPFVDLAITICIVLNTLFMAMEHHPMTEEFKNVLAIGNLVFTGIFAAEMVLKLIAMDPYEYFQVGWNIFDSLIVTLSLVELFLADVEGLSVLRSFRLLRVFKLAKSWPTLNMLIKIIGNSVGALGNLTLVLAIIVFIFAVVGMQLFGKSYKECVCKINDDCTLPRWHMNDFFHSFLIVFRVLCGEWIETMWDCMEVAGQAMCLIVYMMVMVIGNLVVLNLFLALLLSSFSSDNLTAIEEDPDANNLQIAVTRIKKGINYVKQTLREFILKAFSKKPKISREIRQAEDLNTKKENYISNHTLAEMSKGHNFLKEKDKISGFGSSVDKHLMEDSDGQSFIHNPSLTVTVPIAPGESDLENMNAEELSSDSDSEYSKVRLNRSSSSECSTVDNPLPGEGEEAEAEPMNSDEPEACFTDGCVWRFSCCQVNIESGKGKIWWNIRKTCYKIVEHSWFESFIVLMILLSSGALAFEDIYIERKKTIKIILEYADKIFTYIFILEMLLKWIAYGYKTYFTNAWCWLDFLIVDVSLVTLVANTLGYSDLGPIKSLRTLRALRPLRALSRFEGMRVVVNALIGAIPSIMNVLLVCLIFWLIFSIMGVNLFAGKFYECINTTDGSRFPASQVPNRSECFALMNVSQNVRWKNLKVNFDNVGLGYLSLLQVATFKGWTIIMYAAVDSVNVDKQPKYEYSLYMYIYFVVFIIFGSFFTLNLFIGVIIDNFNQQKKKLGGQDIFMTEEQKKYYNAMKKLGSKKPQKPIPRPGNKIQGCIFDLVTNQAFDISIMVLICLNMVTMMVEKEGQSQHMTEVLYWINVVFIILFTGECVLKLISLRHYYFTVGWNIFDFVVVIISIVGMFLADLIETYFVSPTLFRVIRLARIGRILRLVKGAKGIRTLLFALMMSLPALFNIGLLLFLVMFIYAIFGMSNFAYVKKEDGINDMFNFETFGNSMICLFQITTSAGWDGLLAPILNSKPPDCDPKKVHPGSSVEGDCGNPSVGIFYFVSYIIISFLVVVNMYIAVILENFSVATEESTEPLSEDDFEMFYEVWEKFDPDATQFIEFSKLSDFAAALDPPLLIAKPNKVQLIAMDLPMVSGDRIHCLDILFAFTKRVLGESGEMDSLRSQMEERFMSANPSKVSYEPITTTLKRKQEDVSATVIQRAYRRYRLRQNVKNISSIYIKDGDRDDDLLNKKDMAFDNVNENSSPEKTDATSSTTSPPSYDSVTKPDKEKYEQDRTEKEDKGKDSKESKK
Sodium-dependent serotonin transporter (Rattus norvegicus), sequence (P31652 whole entry): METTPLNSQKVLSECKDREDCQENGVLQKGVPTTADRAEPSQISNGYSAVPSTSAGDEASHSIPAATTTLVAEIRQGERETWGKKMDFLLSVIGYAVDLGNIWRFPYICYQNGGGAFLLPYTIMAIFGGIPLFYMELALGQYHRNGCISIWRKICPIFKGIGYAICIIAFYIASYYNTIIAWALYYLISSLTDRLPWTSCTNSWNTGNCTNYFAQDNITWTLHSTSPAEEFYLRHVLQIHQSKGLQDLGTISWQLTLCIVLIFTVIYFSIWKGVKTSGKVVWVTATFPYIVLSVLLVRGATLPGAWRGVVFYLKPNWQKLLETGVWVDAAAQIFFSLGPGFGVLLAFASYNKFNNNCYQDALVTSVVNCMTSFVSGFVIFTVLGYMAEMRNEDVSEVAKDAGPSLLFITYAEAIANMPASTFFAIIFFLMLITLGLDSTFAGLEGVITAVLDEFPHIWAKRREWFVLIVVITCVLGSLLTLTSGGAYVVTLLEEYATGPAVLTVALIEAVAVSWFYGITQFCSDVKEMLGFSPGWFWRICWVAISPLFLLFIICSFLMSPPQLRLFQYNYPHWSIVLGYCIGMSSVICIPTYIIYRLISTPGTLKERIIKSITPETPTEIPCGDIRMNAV
Cannabinoid receptor 1 (Homo sapiens), sequence (P21554 whole entry): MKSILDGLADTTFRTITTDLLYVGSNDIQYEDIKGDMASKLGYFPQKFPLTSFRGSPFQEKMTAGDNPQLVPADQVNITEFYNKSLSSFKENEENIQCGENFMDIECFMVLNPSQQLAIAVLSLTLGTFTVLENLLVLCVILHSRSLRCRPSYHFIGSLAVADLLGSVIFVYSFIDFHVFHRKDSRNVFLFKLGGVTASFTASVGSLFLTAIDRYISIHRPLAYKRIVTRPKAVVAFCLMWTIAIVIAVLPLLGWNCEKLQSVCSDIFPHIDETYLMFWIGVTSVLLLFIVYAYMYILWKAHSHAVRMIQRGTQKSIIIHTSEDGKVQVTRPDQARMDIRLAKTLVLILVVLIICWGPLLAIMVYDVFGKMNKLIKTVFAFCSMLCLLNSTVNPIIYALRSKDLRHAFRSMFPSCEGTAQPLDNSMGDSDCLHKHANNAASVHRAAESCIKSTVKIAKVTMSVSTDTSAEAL
Histamine H3 receptor (Rattus norvegicus), sequence (Q9QYN8 whole entry): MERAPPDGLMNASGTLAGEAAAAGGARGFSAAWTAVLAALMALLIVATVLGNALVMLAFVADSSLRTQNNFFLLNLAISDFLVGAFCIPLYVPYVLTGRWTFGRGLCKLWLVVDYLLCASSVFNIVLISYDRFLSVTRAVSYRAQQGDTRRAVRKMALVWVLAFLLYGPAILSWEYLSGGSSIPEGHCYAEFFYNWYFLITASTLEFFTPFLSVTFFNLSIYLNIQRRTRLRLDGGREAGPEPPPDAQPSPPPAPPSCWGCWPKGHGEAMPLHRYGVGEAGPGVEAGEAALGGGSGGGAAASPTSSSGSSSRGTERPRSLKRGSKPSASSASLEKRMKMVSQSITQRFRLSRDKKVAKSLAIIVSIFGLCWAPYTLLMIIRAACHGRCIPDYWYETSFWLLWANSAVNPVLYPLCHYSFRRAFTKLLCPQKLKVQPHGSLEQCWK

Regarding `O=c1ccc(OCCCN2CCCCC2)nn1-c1ccc(Cl)c(Cl)c1`, the Activity result was “Dose-dependent effect” in data set [1], “Non-toxic” in [8], 22826.6 mm in data set [10] and “Non-toxic” in data set [14]. The values for the ED50 in [1] (po) and in data set [13] were 49 mg/kg and 51.9 mg/kg, respectively. Besides, the inhibition in data set [2], in data set [5], in data set [9], in data set [12] and in data set [15] was under 50% each time. For the same compound, the values for the AUC(0-t) in data set [3] and in data set [11] were 0.931 µg·h/mL and 11.7 µg·h/mL, respectively. Moreover, the clearance in data set [4] amounted to 2.96 L/h/kg. Also, the Tmax in data set [6] amounted to 19.8 min. Moreover, the total exposure AUC(0-inf) in [7] came to 0.956 µg·h/mL.

In general, ED50 refers to the midpoint of the dose-response relation. As usually defined, the inhibition is the percentage by which the read-out fell short of the control. The AUC(0-t) is exposure summed from dosing to a finite time, without extrapolation to infinity. Read a high AUC(0-t) as more exposure. Broadly, the clearance is the rate of elimination divided by the concentration. As usually defined, the Tmax is the time at which the peak concentration occurs. As a reminder, the AUC(0-inf) is total exposure, with the tail of the curve extrapolated.
